Results on 37 variants are retold here after the RNAGym collection of RNA variant scans (doi:10.1126/science.aae0568).

Variants at the floor of the assay were thinned out.

To fix the notation:
B1: tRNA (parent)
chain: GUUCCGUUGGCGUAAUGGUAACGCGUCUCCCUCCUAAGGAGAAGACUGCGGGUUCGAGUCCCGUACGGAACG

The series covers variants of B1. Description: yeast fitness relative to wild type (ratio to wild type); higher = fitter; tRNA-Arg(CCU), competitive growth, 37 C, YPD. Put shortly:
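Gene amplicons from the start population and from each of six end populations were read by 100-nucleotide paired-end sequencing. Those end populations came from pooled Saccharomyces cerevisiae strains carrying tRNA-Arg(CCU) gene variants at the native locus, competed in YPD at 37°C for 24 hours. Fitness relative to wild type was worked out from changes in genotype frequencies. Genotypes needed ≥ 100 starting reads, and estimates < 0.5 were set to 0.5.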
GUUCAGUUGGCGUAAUGGUAACGCGUCUCUCUCCUAAGGACAAGACUGCGGGUUCGAGUCCCGUACGGAACG [C5A C30U G41C]: the yeast fitness was at most 0.5. The same measure for GUUCAGUUGGCGUAAUGGUAAGGCGUCUCCCUCCUAAGGAGAAGACUGGGGGUUCGAGUCCCGUACGCAACG [C5A C22G C49G G68C]: 0.578. The result for GUUCAGUUGGCGUAAUGGUAACGCGUCUGCCUCCUAAGGAGAAGACUGCGGGUUCCAGACCCGUACGGAACG [C5A C29G G56C U59A] reads 0.717; that for GUUCAGUUGGGGUAAUGGUAUCGCGUCUCCCUCCUAAGGAGAAGACUGCGGGUUCGAGUCCCGUCCGGAACG [C5A C11G A21U A65C], at most 0.5. The result for GUUCAGUUGGCGUAAUGGUAACGCGUCUCACUCCUAAGGAGAAGACUGCGAGUUCGAGUCCCGUACGGAACG [C5A C30A G51A] reads at most 0.5; that for GUUCAGUUGGCGUAAUGGUAACGCGUCUCGCUCCUGAGGAGAAGACUGCGGGUUCGUGUCCCGUUCGGAACG [C5A C30G A36G A57U A65U], at most 0.5.

Take GUUCAGUUGGCGUAAUGGUAACGUGUCUCCCUCCUAAGGAGAAGACUGCGGGUUCGAGUCCUGUACGGAACG [C5A C24U C62U]: the yeast fitness was found to be 0.624. Regarding GUUCAGUUGGGGUAAUGGUAACGCGUCUCCCUCCUAAGGAGAAGCCUGCGGGUUCGAGUCCCGUACGGAACG [C5A C11G A45C], the yeast fitness was at most 0.5. As to GUUCAGUUGGUGUUAUGGUAACGCGUUUCCCUCCUUAGGAGAGGAUUGCGGGUUCGAGUCCCGUACGGAACG [C5A C11U A14U C27U A36U A43G C46U], the yeast fitness is at most 0.5. With GUUCAGUUGGCGUAAUGGUAACGCGUAUCCCUCGUAAGGAGAAGACUGCGGGUUCGAGUCCCGUACGGAACG [C5A C27A C34G], the yeast fitness stood at 0.507. The same measure for GUUCAGUUGGGGUAAUGGUAACGCGUCUCCCUCCUAAGGAGAAGACUCCGGGUUCGAGUCCCGUACCGAACG [C5A C11G G48C G67C]: at most 0.5; for GUUCAGUUGGGGUAAUGGUAACGCGUCUCCCUCCUAAGGACAAGACUGCGGGUUCGAGUCCCGUACGUAACG [C5A C11G G41C G68U]: 0.524; for GUUCAGUUGGCGUAAUGGUAACGGGUCUCCGUCCUAAGGAGAAGACUGCGCGUUCGAGGCCCGUACGGAACG [C5A C24G C31G G51C U59G]: at most 0.5. The same measure for GUUCAGUUGGCGUAAUGGUAACGGGUCUCCCUCGUAAGGAGAAGACUGCGGGUUCGAGUCCCGUACGGAACG [C5A C24G C34G]: at most 0.5; for GUUCAGUUGGCGUAAUGGUAAGGCGUGUCCCUCCUUAGGCGAAGACUGCGGGUUCGAGUCCCGUAUGGAACG [C5A C22G C27G A36U A40C C66U]: at most 0.5. Consider GUUCAGUUGGCGUAAUGGUAACGCGUCUACCUCCUAAGGAGAAGACUGCGGGUUCGAGUCCCGUACGGAUCG [C5A C29A A70U], for which the yeast fitness is at most 0.5.

With GUUCAGUUGGCGUAAUGGUAACGCGUCUCGGCCCUAAGGAGAAGACUGCGGGUUCGAGUCCCGUACGGAACG [C5A C30G C31G U32C], the yeast fitness worked out at 0.598.

GUUCAGUUGGCGUAAUGGUAAGGCGUCUCCCUCCUAAGGAGAAGACUGGGGGUUCGAGUCCCGUACGGAACG [C5A C22G C49G]: the yeast fitness was 0.563. The same measure for GUUCAGUUGGCGUAAUGGUAACGAGUCUCCCUCCUAAGGAGAAGACUGCGGGUUCGAGUCCCGUACGGAACG [C5A C24A]: 0.727; for GUUCAGUUGGCGUAAUGGUAAGGCGUCUACCUCCUAAGGAGAAGACUGCGGGUUCGAGUCCCGUACAGAACG [C5A C22G C29A G67A]: 0.531; for GUUCAGUUGGCGUAAUGGUAACGGGUCUCCGUCCUAAGGAGAAGACUGCGGGUUCGAGUCCCGUACGGAACG [C5A C24G C31G]: 0.555. The same measure for GUUCAGUUGGCGUAAUGGUAACGCGUCUUCCUCCUAAGGAGAAGACUGCGGGUUCGAGUCCCGUACGGAACG [C5A C29U]: 0.731; for GUUCAGUUGGUGUAAUGGUAACGCGUCUCCGUCCUAAGGAGAAGACUGCGGGUUCGAGUCCCGUACGGAUCG [C5A C11U C31G A70U]: at most 0.5. The same measure for GUUCAGUUGGCGUAAUGGUAAUGCGUGUCGCUCCUAAGGAGAAGACUGCGGGUUCGAGUCCCGUACGGAACG [C5A C22U C27G C30G]: at most 0.5; for GUUCAGUUGGCGUAAUGGUAACGUGUCUCCCUCCCAAGGAGAAGACUGCGGGUUCGAGUCCCGUAUGGAACG [C5A C24U U35C C66U]: 0.549; for GUUCAGUUGGGGUAAUGGUAACGCGUCUCCCUCCUAAGGACAAGACUGCGGGUUCGAGUCCCGUACGGAACG [C5A C11G G41C]: 0.561. In the case of GUUCAGUUGGCGUAAUGGUAACGCGUCUCACUCCUAAGGAGAAGACUGCGGGUUCGAGUCCCGCACGGAACG [C5A C30A U64C], the yeast fitness came to 0.547. The same measure for GUUCAGUUGGGGUAAUGGUAACGCGUCUCGCUCCUUAGGAGAAGACUGCGGGUUCGAGUACCGUACGGAACG [C5A C11G C30G A36U C60A]: at most 0.5. The result for GUUCAGUUGGCGUAAUGGUAAAGCGUGUCCCUCCUAAGGAGAUGACUGCGGGUUCGAGUACCGUACGGAACG [C5A C22A C27G A43U C60A] reads at most 0.5. GUUCAGUUGGCGUAAUGGUAACGCGUGUCUCCCCUGUGGAGAAGACUGCGGGUUCGAGUCCCGUACAGAACG [C5A C27G C30U U32C A36G A37U G67A]: the yeast fitness was at most 0.5. Consider GUUCAGUUGGCGUAAUGGUAACGUGUCUCCCUCCUAAGGAGAAGACUGCGGGUUCGAGUCCCGUACGGCACG [C5A C24U A69C], for which the yeast fitness was 0.641. The result for GUUCAGUUGGCGUAAUGGUAACGUGUCUCCCUCCUAAGGAGAAGACUGCGGGUUCGAGUCCCGCACGGAACG [C5A C24U U64C] reads 0.639; that for GUUCAGUUGGCGUAAUGGUAACGGGUCUCCCUCCUAAGGAGAAGACUGCGGGUUCGAGUCCCAUACGGAACG [C5A C24G G63A], at most 0.5; that for GUUCAGUUGGGGUAAUGGUAACGCGUCUCCCUCCUAAGGAGAAGACUGCGGGUUCGAGUCCGGUACGGAACG [C5A C11G C62G], at most 0.5. The same measure for GUUCAGUUGGUGUAAUGGUAGCGAGUCUCCCUCCUAAGGAGAAGACUGCGGAUUCGAGUACCGUACGGGACG [C5A C11U A21G C24A G52A C60A A69G]: at most 0.5. The same measure for GUUCAGUUGGCGUAAUGGUAAAGCGUCUCCCUCCUUAGGUGAAGACUGCGGGUUCGAGUCCCGUACGGAACG [C5A C22A A36U A40U]: at most 0.5; for GUUCAGUUGGCGUAAUGGUAAUGCGUCUCCCUCCUAAGGAGAAGACUGUCGGUUCGAGUCCCGUACGGAACG [C5A C22U C49U G50C]: at most 0.5.
